Measured values: ChEMBL document CHEMBL1765017, “Homoisoflavonoids: natural scaffolds with potent and selective monoamine oxidase-B inhibition properties” (J Med Chem, 2011)

Experiments:
[1] = molecular target: T1, Amine oxidase [flavin-containing] A (Homo sapiens, UniProt P21397); assay: Inhibition of human recombinant MAO-A expressed in baculovirus infected BTI-TN-5B1-4 insect sells assessed as hydrogen peroxide production at 100 uM by fluorimetric method; settings: for inhibition (INH): human, bti-tn-5b1-4, 100 µM; for inhibition at 100 µM: BTI-TN-5B1-4, human
T1 sequence (P21397 whole entry): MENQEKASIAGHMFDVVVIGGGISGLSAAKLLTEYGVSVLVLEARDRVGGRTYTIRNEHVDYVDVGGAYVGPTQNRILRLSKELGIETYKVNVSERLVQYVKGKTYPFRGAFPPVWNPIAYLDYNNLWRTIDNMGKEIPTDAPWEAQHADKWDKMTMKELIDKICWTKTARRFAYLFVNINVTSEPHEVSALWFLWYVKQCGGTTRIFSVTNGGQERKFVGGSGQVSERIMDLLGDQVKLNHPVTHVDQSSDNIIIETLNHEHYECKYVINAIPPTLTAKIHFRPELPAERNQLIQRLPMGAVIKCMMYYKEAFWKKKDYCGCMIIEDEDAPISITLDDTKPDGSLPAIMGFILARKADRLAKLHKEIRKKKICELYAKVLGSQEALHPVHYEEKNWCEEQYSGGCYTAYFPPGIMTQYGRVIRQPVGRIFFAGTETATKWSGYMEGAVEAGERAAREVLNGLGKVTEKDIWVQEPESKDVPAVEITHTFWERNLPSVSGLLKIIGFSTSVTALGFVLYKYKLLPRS
In short: (§1)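 Microsomal human MAO-A or MAO-B from BTI-TN-5B1-4 insect cells infected with recombinant baculovirus carrying the isoform cDNA. p-Tyramine was the substrate for both isoforms. H2O2 production was detected fluorimetrically with the Amplex Red reagent. Compounds were checked for direct reaction with Amplex Red. Highest concentrations tested were 100 μM, or 1 mM for some compounds.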

[2] = molecular target: T2, Amine oxidase [flavin-containing] B (Homo sapiens, UniProt P27338); assay: biochemical; assay type: cell-based, BTI-TN-5B1-4
T2 sequence (P27338 whole entry): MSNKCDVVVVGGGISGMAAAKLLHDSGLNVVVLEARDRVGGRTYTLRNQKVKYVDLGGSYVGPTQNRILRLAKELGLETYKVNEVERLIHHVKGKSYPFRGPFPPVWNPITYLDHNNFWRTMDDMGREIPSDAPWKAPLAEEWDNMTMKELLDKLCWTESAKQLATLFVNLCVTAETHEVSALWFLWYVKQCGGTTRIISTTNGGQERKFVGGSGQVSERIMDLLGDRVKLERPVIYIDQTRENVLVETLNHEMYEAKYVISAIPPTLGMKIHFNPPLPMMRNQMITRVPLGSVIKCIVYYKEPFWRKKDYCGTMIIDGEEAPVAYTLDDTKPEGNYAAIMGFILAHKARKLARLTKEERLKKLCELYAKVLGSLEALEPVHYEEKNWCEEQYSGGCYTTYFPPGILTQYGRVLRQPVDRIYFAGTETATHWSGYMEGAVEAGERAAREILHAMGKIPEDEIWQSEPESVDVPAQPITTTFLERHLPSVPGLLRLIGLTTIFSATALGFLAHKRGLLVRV

[3] = molecular target: T2, Amine oxidase [flavin-containing] B; assay: Inhibition of human recombinant MAO-B expressed in baculovirus infected BTI-TN-5B1-4 insect sells assessed as hydrogen peroxide production at 100 uM by fluorimetric method; settings: for inhibition at 100 µM: BTI-TN-5B1-4, human; for inhibition (INH): human, bti-tn-5b1-4, 100 µM; in short: as §1
[4] = molecular target: T1, Amine oxidase [flavin-containing] A; assay: Inhibition of human recombinant MAO-A expressed in baculovirus infected BTI-TN-5B1-4 insect sells assessed as hydrogen peroxide production by fluorimetric method
Homo sapiens = species: Homo sapiens; assay: Selectivity index, ratio of IC50 for human MAO-A to IC50 for human MAO-B
In short: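 SI = IC50(hMAO-A)/IC50(hMAO-B). IC50s come from the Amplex Red fluorimetric assay of H2O2 from p-tyramine using baculovirus-expressed human isoforms, mean ± SEM of five experiments.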

[5] = molecular target: T2, Amine oxidase [flavin-containing] B; assay: Inhibition of human recombinant MAO-B expressed in baculovirus infected BTI-TN-5B1-4 insect sells assessed as hydrogen peroxide production at 1 mM by fluorimetric method; settings: bti-tn-5b1-4, 1000 µM; in short: as §1
[6] = molecular target: T1, Amine oxidase [flavin-containing] A; assay: Inhibition of human recombinant MAO-A expressed in baculovirus infected BTI-TN-5B1-4 insect sells assessed as hydrogen peroxide production at 500 uM measured after repeated washing by fluorimetric method; settings: BTI-TN-5B1-4, human
In short: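 Microsomal hMAO-A from insect cells infected with recombinant baculovirus. After exposure to inhibitor, the enzyme was washed repeatedly by centrifugation-ultrafiltration. Remaining activity was then read by Amplex Red fluorescence as H2O2 formed from p-tyramine. Percent inhibition is compared with before washing by ANOVA/Dunnett's. Mean ± SEM, n = 5.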

[7] = molecular target: T1, Amine oxidase [flavin-containing] A; assay: Inhibition of human recombinant MAO-A expressed in baculovirus infected BTI-TN-5B1-4 insect sells assessed as hydrogen peroxide production at 500 uM by fluorimetric method; settings: BTI-TN-5B1-4, human
In short: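 Microsomal hMAO-A from insect cells (BTI-TN-5B1-4) infected with recombinant baculovirus carrying the hMAO-A cDNA. Fluorimetric Amplex Red assay measures H2O2 formed from p-tyramine, the substrate. Percent inhibition is expressed against control activity, given as pmol p-tyramine oxidised per min. Mean ± SEM of five experiments.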

[8] = molecular target: T1, Amine oxidase [flavin-containing] A; assay: Inhibition of human recombinant MAO-A expressed in baculovirus infected BTI-TN-5B1-4 insect sells assessed as hydrogen peroxide production at 50 uM by fluorimetric method; settings: BTI-TN-5B1-4, human
[9] = molecular target: T2, Amine oxidase [flavin-containing] B; assay: Inhibition of human recombinant MAO-B expressed in baculovirus infected BTI-TN-5B1-4 insect sells assessed as hydrogen peroxide production at 10 nM by fluorimetric method; settings: BTI-TN-5B1-4, human
[10] = molecular target: T2, Amine oxidase [flavin-containing] B; assay: Inhibition of human recombinant MAO-B expressed in baculovirus infected BTI-TN-5B1-4 insect sells assessed as hydrogen peroxide production at 10 nM measured after repeated washing by fluorimetric method; settings: BTI-TN-5B1-4, human
[11] = molecular target: T1, Amine oxidase [flavin-containing] A; assay: Inhibition of human recombinant MAO-A expressed in baculovirus infected BTI-TN-5B1-4 insect sells assessed as hydrogen peroxide production at 50 uM measured after repeated washing by fluorimetric method; settings: BTI-TN-5B1-4, human

SMILES | inhibition (INH) [1] | IC50 [2] [nM] | further results
O=C1c2c(Cl)cc(Cl)cc2OCC1Cc1ccc(Cl)cc1 (stereo unspecified) | Not Active | 4590 | –
O=C1c2ccccc2OCC1Cc1ccc(O)cc1 (stereo unspecified) | Not Active | – | inhibition at 100 µM [3]: 40%
O=C1/C(=C/c2ccc(O)c(O)c2)COc2ccccc21 | – | 141 | IC50 [4]: 4740 nM; Ratio IC50 (Homo sapiens): 34
COc1ccc(Cc2coc3ccccc3c2=O)cc1 | Not Active | 21600 | –
O=C1/C(=C/c2ccc(Cl)cc2)COc2cc(Cl)cc(Cl)c21 | Not Active | 13 | –
COc1cc(/C=C2\COc3ccccc3C2=O)cc(OC)c1OC | Not Active | 20700 | –
O=C(O)c1cc(/C=C2\COc3ccccc3C2=O)ccc1O | Not Active | – | inhibition (INH) [3]: Not Active
COc1ccc(/C=C2\COc3ccccc3C2=O)cc1O | Not Active | 477 | –
O=C1/C(=C/c2ccccc2)COc2ccc(Cl)cc21 | Not Active | 331 | –
COc1ccc(/C=C2\COc3cc(OC)cc(OC)c3C2=O)cc1 | Not Active | 1570 | –
O=C1/C(=C/c2ccccc2)COc2ccccc21 | Not Active | 480 | –
O=c1c(Cc2ccc(Cl)cc2)coc2cc(Cl)cc(Cl)c12 | – | 439 | inhibition at 100 µM [1]: 40%
CN(C)c1ccc(/C=C2\COc3ccccc3C2=O)cc1 | Not Active | 8.51 | –
O=c1c(Cc2ccccc2)coc2ccccc12 | Not Active | – | inhibition (INH) [3]: Not Active
Nc1ccc(/C=C2\COc3ccccc3C2=O)cc1 | Not Active | 879 | –
O=C(NCCN1CCOCC1)c1ccc(Cl)cc1 [MOCLOBEMIDE] | – | – | inhibition (INH) [5]: Not Active; inhibition at 500 µM [6]: 11.4%; inhibition at 500 µM [7]: 86%
COc1cccc(/C=C2\COc3ccccc3C2=O)c1OC | Not Active | 1920 | –
COc1ccc(/C=C2\COc3ccccc3C2=O)cc1 | Not Active | 58.9 | –

SMILES | inhibition (INH) [1] | IC50 [2] [nM] | further results
O=c1c(Cc2ccc(O)cc2)coc2ccccc12 | Not Active | – | inhibition at 100 µM [3]: 40%
COc1ccc(/C=C2\COc3ccccc3C2=O)c(OC)c1 | Not Active | 248 | –
O=C1/C(=C/c2ccc(Cl)cc2)COc2ccccc21 | Not Active | 154 | –
O=C1/C(=C/c2ccc(O)cc2)COc2ccccc21 | Not Active | 55.4 | –
O=C1c2ccccc2OCC1Cc1ccccc1 (stereo unspecified) | Not Active | 58500 | –
CC(=O)Nc1ccc(/C=C2\COc3ccccc3C2=O)cc1 | – | 1060 | IC50 [4]: 2100 nM; Ratio IC50 (Homo sapiens): 2
O=C1c2ccccc2OCC1Cc1ccc(Cl)cc1 (stereo unspecified) | Not Active | 7370 | –
O=C1/C(=C/c2ccc(O)cc2)COc2cc(O)cc(O)c21 | – | 8.61 | inhibition at 50 µM [8]: 68.3%; inhibition at 0.01 µM [9]: 48.7%; inhibition at 0.01 µM [10]: 36.2%; inhibition at 50 µM [11]: 61.8%; IC50 [4]: 11500 nM; Ratio IC50 (Homo sapiens): 1330
O=c1c(Cc2ccc(Cl)cc2)coc2ccccc12 | Not Active | – | inhibition (INH) [3]: Not Active
COc1ccc(Cc2coc3cc(OC)cc(OC)c3c2=O)cc1 | Not Active | – | inhibition at 100 µM [3]: 40%
O=C1/C(=C/c2ccc(Cl)cc2)COc2ccc(Cl)cc21 | Not Active | 31.8 | –
COc1ccc(/C=C2\COc3ccccc3C2=O)c(OC)c1OC | Not Active | 1310 | –
COc1ccc(/C=C2\COc3ccccc3C2=O)c(O)c1 | – | 1330 | inhibition at 100 µM [1]: 40%
Nc1cc(/C=C2\COc3ccccc3C2=O)ccc1O | – | 484 | IC50 [4]: 1440 nM; Ratio IC50 (Homo sapiens): 3
O=C1c2cc(Cl)ccc2OCC1Cc1ccc(Cl)cc1 (stereo unspecified) | Not Active | 3070 | –
O=c1c(Cc2ccc(Cl)cc2)coc2ccc(Cl)cc12 | Not Active | – | inhibition at 100 µM [3]: 40%
O=C1/C(=C/c2ccc(O)c([N+](=O)[O-])c2)COc2ccccc21 | Not Active | 491 | –
COc1cc(/C=C2\COc3ccccc3C2=O)ccc1O | – | 104 | inhibition at 100 µM [1]: 40%
